{
  "source": "ChEMBL document CHEMBL3259588",
  "about": "“Anti-inflammatory drimane sesquiterpene lactones from an Aspergillus species” (Bioorg Med Chem, 2014)",
  "format_in_all_cases": "cell-based",
  "key": {"[1]": {"test_system": "DLD-1", "assay": "Inhibition of TNF-alpha/IFN-gamma/IL-1beta-induced human CXCL10 (972 bp) promoter activity expressed in human DLD1 cells assessed as reduction in MIF expression pretreated at 131.5 uM for 1 hr prior to 16 hrs cytokine challenge by proteome profiling method relative to untreated-control", "how_it_was_run": "(§1)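 DLD-1 starved 16 h in 0.5% FCS, seeded 5×10^6 cells/mL, pretreated 1 h with compound, then stimulated 16 h with 10 ng/mL TNF-α, 10 ng/mL IFN-γ, 5 ng/mL IL-1β. Supernatant cytokines/chemokines detected on Human Cytokine Array Panel A antibody array.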"}, "[2]": {"test_system": "DLD-1", "assay": "Inhibition of TNF-alpha/IFN-gamma/IL-1beta-induced human CXCL10 (972 bp) promoter activity expressed in human DLD1 cells assessed as reduction in IL1-beta expression pretreated at 131.5 uM for 1 hr prior to 16 hrs cytokine challenge by proteome profiling method relative to untreated-control", "how_it_was_run": "as §1"}, "[3]": {"assay": "Cytotoxicity against human DLD1 cells up to 158 uM after 48 hrs by XTT assay", "conditions": "dld-1, 48 h", "how_it_was_run": "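DLD-1 cells (RPMI 1640, 25 mM HEPES, 10% FCS, 37 °C, 5% CO2) exposed to compound for 48 h; viability read as XTT reduction to coloured formazan.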"}, "[4]": {"test_system": "DLD-1", "assay": "Inhibition of TNF-alpha/IFN-gamma/IL-1beta-induced human CXCL10 (972 bp) promoter activity expressed in human DLD1 cells assessed as reduction in TNF-alpha expression pretreated at 131.5 uM for 1 hr prior to 16 hrs cytokine challenge by proteome profiling method relative to untreated-control", "how_it_was_run": "as §1"}, "[5]": {"test_system": "DLD-1", "assay": "Inhibition of TNF-alpha/IFN-gamma/IL-1beta-induced human CXCL10 (972 bp) promoter activity expressed in human DLD1 cells assessed as CXCL10 gene expression at 131.5 uM after 5 hrs by RT-PCR method relative to untreated-control", "how_it_was_run": "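Cells starved 16 h (0.5% FCS), compound pretreatment 1 h, then TNF-α 10 ng/mL/IFN-γ 10 ng/mL/IL-1β 5 ng/mL for 5 h. Total RNA analysed by two-step qRT-PCR for cxcl10, gapdh-corrected (Pfaffl); induced vs uninduced and treated-induced vs untreated-induced (100%).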"}, "[6]": {"test_system": "DLD-1", "assay": "Inhibition of TNF-alpha/IFN-gamma/IL-1beta-induced human CXCL10 (972 bp) promoter activity expressed in human DLD1 cells assessed as reduction in CXCL1 expression pretreated at 131.5 uM for 1 hr prior to 16 hrs cytokine challenge by proteome profiling method relative to untreated-control", "how_it_was_run": "as §1"}, "[7]": {"molecular_target": "T1, Signal transducer and activator of transcription 1-alpha/beta (Homo sapiens) (UniProt P42224)", "T1 sequence (whole entry)": "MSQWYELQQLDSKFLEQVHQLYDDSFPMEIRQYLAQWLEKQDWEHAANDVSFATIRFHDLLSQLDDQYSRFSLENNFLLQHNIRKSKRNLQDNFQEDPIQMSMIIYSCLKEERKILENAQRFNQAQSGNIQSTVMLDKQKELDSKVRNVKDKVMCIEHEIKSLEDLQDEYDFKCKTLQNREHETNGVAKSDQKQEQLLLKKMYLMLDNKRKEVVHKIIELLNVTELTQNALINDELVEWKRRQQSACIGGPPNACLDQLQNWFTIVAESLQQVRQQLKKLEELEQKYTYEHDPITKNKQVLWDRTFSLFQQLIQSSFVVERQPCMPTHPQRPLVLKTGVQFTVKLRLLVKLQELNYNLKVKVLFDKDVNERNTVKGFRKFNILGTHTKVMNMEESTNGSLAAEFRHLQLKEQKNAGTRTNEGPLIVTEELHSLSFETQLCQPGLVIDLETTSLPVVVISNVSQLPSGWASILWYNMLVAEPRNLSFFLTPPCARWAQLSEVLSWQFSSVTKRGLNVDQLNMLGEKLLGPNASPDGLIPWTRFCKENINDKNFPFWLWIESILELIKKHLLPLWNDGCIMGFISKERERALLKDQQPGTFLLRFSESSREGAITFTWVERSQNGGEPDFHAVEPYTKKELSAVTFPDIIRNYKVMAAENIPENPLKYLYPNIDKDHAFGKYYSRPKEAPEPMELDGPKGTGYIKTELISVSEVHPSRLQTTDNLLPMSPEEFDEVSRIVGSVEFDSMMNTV", "assay": "Inhibition of Stat1 (unknown origin) expressed in human DLD1 cells assessed as reduction in iNOS gene expression pretreated at 67.75 uM for 1 hr by RT-PCR method relative to untreated-control", "conditions": "DLD-1", "how_it_was_run": "(§2)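 DLD-1 seeded 5×10^5 cells/mL, grown 24 h, starved 16 h in 0.5% FCS, pretreated with compound 1 h, then stimulated with 10 ng/mL TNF-α, 10 ng/mL IFN-γ, 5 ng/mL IL-1β for 5 h. tnf-α, il-1β, inos mRNA by two-step qRT-PCR, Pfaffl relative quantification, normalised to gapdh; stimulated-untreated control = 100%. Mean ± SEM, three independent experiments.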"}, "[8]": {"molecular_target": "T2, Nuclear factor NF-kappa-B complex (Homo sapiens) (UniProt Q00653+P19838+Q04206)", "T2 sequence (P19838 whole entry, looked up)": "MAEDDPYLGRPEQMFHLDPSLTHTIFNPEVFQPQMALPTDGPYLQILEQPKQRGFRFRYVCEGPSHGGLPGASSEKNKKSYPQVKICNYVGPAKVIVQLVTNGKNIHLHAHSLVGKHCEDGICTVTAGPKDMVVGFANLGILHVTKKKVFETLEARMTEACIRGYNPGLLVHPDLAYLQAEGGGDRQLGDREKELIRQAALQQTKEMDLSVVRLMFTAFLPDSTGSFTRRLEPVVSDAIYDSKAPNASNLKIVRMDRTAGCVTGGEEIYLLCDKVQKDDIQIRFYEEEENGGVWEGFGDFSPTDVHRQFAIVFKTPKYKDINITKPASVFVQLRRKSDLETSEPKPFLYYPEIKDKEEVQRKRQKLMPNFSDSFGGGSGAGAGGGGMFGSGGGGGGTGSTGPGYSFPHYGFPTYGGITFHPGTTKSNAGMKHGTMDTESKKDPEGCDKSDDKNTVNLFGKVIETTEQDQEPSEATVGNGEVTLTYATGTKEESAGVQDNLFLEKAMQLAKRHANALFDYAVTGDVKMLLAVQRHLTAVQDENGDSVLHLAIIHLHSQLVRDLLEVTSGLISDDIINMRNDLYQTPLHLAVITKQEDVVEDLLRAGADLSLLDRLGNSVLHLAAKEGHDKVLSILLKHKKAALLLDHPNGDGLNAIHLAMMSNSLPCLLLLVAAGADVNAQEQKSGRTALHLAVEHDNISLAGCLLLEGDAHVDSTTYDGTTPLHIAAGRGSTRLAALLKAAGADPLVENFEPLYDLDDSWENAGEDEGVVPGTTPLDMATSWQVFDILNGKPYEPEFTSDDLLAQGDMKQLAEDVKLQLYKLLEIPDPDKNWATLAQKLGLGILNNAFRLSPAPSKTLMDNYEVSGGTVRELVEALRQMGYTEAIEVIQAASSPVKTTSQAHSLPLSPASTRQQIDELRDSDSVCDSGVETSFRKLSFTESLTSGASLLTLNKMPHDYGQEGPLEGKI", "T2 sequence (Q00653 whole entry, looked up)": "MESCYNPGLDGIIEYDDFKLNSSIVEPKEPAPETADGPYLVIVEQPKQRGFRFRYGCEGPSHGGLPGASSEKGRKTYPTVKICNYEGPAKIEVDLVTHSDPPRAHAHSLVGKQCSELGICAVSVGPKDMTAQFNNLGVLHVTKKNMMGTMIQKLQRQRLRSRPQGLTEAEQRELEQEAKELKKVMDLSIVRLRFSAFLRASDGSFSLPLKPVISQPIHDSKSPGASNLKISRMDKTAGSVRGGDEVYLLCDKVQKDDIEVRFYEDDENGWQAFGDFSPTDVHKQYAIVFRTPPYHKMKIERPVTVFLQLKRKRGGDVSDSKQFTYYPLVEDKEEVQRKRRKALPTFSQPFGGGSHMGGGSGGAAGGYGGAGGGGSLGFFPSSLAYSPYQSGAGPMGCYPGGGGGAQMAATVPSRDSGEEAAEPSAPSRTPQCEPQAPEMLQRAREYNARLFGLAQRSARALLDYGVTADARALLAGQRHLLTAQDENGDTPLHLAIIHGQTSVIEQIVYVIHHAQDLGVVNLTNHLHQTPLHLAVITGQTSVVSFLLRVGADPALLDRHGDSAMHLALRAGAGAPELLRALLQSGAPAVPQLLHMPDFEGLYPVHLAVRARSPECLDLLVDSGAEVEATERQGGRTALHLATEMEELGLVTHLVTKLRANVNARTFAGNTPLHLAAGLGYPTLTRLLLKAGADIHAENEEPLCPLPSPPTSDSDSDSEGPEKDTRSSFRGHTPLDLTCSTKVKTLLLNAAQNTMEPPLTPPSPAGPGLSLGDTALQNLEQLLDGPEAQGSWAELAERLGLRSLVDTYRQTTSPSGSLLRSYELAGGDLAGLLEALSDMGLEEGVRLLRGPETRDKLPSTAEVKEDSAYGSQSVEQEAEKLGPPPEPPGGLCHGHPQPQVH", "T2 sequence (Q04206 whole entry, looked up)": "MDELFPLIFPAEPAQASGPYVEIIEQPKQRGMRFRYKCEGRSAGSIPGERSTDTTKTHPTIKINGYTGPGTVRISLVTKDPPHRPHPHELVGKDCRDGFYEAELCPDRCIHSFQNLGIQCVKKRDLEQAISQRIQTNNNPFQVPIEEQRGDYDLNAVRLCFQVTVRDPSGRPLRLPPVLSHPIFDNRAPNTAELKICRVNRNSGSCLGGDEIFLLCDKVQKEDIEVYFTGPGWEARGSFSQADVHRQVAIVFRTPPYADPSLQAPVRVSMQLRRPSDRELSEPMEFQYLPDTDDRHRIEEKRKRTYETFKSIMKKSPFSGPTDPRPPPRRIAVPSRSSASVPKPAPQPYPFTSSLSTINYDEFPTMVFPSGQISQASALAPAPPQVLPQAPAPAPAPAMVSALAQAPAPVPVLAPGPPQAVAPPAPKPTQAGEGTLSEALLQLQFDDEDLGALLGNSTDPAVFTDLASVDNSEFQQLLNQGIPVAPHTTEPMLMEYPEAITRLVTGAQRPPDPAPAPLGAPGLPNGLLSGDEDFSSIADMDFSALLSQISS", "assay": "Inhibition of NF-kappaB (unknown origin) expressed human DLD1 cells assessed as reduction in iNOS gene expression pretreated at 67.75 uM for 1 hr by RT-PCR method relative to untreated-control", "conditions": "DLD-1", "how_it_was_run": "as §2"}, "[9]": {"test_system": "DLD-1", "assay": "Inhibition of TNF-alpha/IFN-gamma/IL-1beta-induced human CXCL10 (972 bp) promoter activity expressed in human DLD1 cells assessed as reduction in IL8 expression pretreated at 131.5 uM for 1 hr prior to 16 hrs cytokine challenge by proteome profiling method relative to untreated-control", "how_it_was_run": "as §1"}, "[10]": {"test_system": "DLD-1", "assay": "Inhibition of TNF-alpha/IFN-gamma/IL-1beta-induced human CXCL10 (972 bp) promoter activity expressed in human DLD1 cells assessed as reduction in CXCL10 expression pretreated at 131.5 uM for 1 hr prior to 16 hrs cytokine challenge by proteome profiling method relative to untreated-control", "how_it_was_run": "as §1"}, "[11]": {"assay": "(§3) Inhibition of TNF-alpha/IFN-gamma/IL-1beta-induced human CXCL10 (972 bp) promoter activity expressed in human DLD1 cells after 24 hrs by luciferase reporter assay", "conditions": "DLD-1, 24 h", "how_it_was_run": "(§4)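 DLD-1 in 24-well plates, switched to 0.5% FCS without antibiotics a day before lipofection (Lipofectamine 2000, 0.8 µg plasmid) with 972 bp CXCL10 promoter, NF-κB, GAS/Stat1 or ISRE luciferase reporters plus pRL-CMV. Stimulated 24 h with 10 ng/mL TNF-α, 10 ng/mL IFN-γ, 5 ng/mL IL-1β ± compound; Dual-Glo firefly/Renilla read. Stimulation-only = 100%; mean ± SEM, ≥3 experiments.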"}, "[12]": {"test_system": "DLD-1", "assay": "as §3", "how_it_was_run": "as §4"}, "[13]": {"molecular_target": "T1, Signal transducer and activator of transcription 1-alpha/beta (Homo sapiens)", "assay": "Inhibition of Stat1 (unknown origin) expressed human DLD1 cells assessed as reduction in TNF-alpha gene expression pretreated at 67.75 uM for 1 hr by RT-PCR method relative to untreated-control", "conditions": "DLD-1", "how_it_was_run": "as §2"}, "[14]": {"assay": "Inhibition of TNF-alpha/IFN-gamma/IL-1beta-induced human CXCL10 (972 bp) promoter activity expressed in human DLD1 cells after 24 hrs by […]-driven luciferase reporter assay", "conditions": "DLD-1, 24 h", "how_it_was_run": "as §4"}, "[15]": {"molecular_target": "T1, Signal transducer and activator of transcription 1-alpha/beta (Homo sapiens)", "assay": "Inhibition of Stat1 (unknown origin)-induced human CXCL10 (972 bp) promoter activity expressed in TNF-alpha/IFN-gamma/IL-1beta-stimulated human DLD1 cells after 24 hrs by luciferase reporter assay", "conditions": "DLD-1", "how_it_was_run": "as §4"}, "[16]": {"molecular_target": "T1, Signal transducer and activator of transcription 1-alpha/beta (Homo sapiens)", "assay": "Inhibition of Stat1 (unknown origin) expressed human DLD1 cells assessed as reduction in IL1-beta gene expression pretreated at 67.75 uM for 1 hr by RT-PCR method relative to untreated-control", "conditions": "DLD-1", "how_it_was_run": "as §2"}, "[17]": {"test_system": "DLD-1", "assay": "Inhibition of TNF-alpha/IFN-gamma/IL-1beta-induced human CXCL10 (972 bp) promoter activity expressed in human DLD1 cells assessed as reduction in IL-27 expression pretreated at 131.5 uM for 1 hr prior to 16 hrs cytokine challenge by proteome profiling method relative to untreated-control", "how_it_was_run": "as §1"}, "[18]": {"molecular_target": "T2, Nuclear factor NF-kappa-B complex (Homo sapiens)", "assay": "Inhibition of NF-kappaB (unknown origin) expressed human DLD1 cells assessed as reduction in TNF-alpha gene expression pretreated at 67.75 uM for 1 hr by RT-PCR method relative to untreated-control", "conditions": "DLD-1", "how_it_was_run": "as §2"}, "[19]": {"molecular_target": "T2, Nuclear factor NF-kappa-B complex (Homo sapiens)", "assay": "Inhibition of NF-kappaB (unknown origin) expressed human DLD1 cells assessed as reduction in IL1-beta gene expression pretreated at 67.75 uM for 1 hr by RT-PCR method relative to untreated-control", "conditions": "DLD-1", "how_it_was_run": "as §2"}},
  "note": "Activity calls are given as the source filed them. The calls are words filed in the database; no cut-off is given here.",
  "data": [
    {"smiles": "CCCCCC(=O)O[C@@H]1C=C2COC(=O)[C@]2(O)[C@@]2(C)[C@H](O)CCC(C)(C)[C@H]12", "values": [
      {"measurement": "inhibition", "setting": "[1]", "result": "Active"},
      {"measurement": "inhibition", "setting": "[2]", "result": "Active"},
      {"measurement": "Activity", "setting": "[3]", "result": "Non-toxic"},
      {"measurement": "inhibition", "setting": "[4]", "result": "Active"},
      {"measurement": "inhibition", "setting": "[5]", "result": "Active"},
      {"measurement": "inhibition", "setting": "[6]", "result": "Active"},
      {"measurement": "inhibition", "setting": "[7]", "result": "Active"},
      {"measurement": "inhibition", "setting": "[8]", "result": "Active"},
      {"measurement": "inhibition", "setting": "[9]", "result": "Active"},
      {"measurement": "inhibition", "setting": "[10]", "result": "Active"},
      {"measurement": "IC50", "setting": "[11]", "result": 55, "unit": "µM"},
      {"measurement": "inhibition", "setting": "[12]", "result": "Dose-dependent effect"},
      {"measurement": "inhibition", "setting": "[13]", "result": "Active"},
      {"measurement": "IC50", "setting": "[14]", "result": 49, "unit": "µM"},
      {"measurement": "inhibition", "setting": "[15]", "result": "Dose-dependent effect"},
      {"measurement": "inhibition", "setting": "[16]", "result": "Active"},
      {"measurement": "inhibition", "setting": "[17]", "result": "Active"},
      {"measurement": "inhibition", "setting": "[18]", "result": "Active"},
      {"measurement": "inhibition", "setting": "[19]", "result": "Active"}
    ]}
  ]
}
